Square brackets hold non-standard residues; d marks the D form. Peptide text beside a SMILES is read from it. * marks the point of attachment. Palmitoyl = CCCCCCCCCCCCCCCC(=O)*; Myristoyl = CCCCCCCCCCCCCC(=O)*; Nle = CCCC[C@H](N)C(=O)O
Tested on: SK-MEL-2
Test: Growth inhibition of SK-Mel2 melanoma cells after 48 hrs by MTT assay
Assay type: functional, cell-based, Homo sapiens
Summary of the method: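 Cells seeded at 200-400 per well in DMEM with 10% FBS and left to attach for 24 h. The next day, inhibitor in medium at 2× was added in an equal volume, and cells were incubated 48 h in a CO2 incubator. Reference plates were read at time of addition for T0 density. MTT staining was read as absorbance at 544 nm and compared with untreated control cells.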

Compound	IC50 (Homo sapiens, SK-MEL-2, 48 h) [µM]	IC50 (sk-mel-2) [µM]
CCCC[C@H](NC(=O)[C@H](CCCNC(=N)N)NC(=O)[C@H](CCCNC(=N)N)NC(=O)[C@H](CC(N)=O)NC(=O)[C@@H]1CCCN1C(=O)[C@H](Cc1ccccc1)NC(=O)[C@H](Cc1c[nH]c2ccccc12)NC(=O)[C@@H](NC(=O)[C@H](CCCCN)NC(=O)[C@@H](NC(=O)[C@H](CCC(N)=O)NC(=O)[C@@H](N)CCCNC(=N)N)[C@@H](C)CC)[C@@H](C)CC)C(=O)N[C@@H](CCCCN)C(=O)N[C@@H](Cc1c[nH]c2ccccc12)C(=O)N[C@@H](CCCCN)C(=O)N[C@@H](CCCCN)C(=O)N[C@@H](CC(C)C)C(=O)N[C@H](C(=O)N[C@@H](Cc1ccc(O)cc1)C(=O)N[C@@H](C)C(=O)N[C@@H](Cc1c[nH]c2ccccc12)C(=O)N[C@@H](Cc1cnc[nH]1)C(=O)N[C@H](C(=O)N[C@@H](CO)C(=O)N[C@@H](Cc1ccccc1)C(=O)N[C@@H](CCCCN)C(=O)N[C@@H](C)C(=O)N[C@@H](CC(C)C)C(=O)O)[C@@H](C)O)[C@@H](C)O (H-RQIKIWFPNRR[Nle]KWKKLTYAWHTSFKAL-OH)	> 15	
H-VWFVVLTYAWHTSFKAL-OH	> 5	
Ac-TYAWHTSFKA-OH	2.8	
CCCCCCCCCCCCCCCC(=O)NCCCC[C@H](NC(=O)[C@H](CCCNC(=N)N)NC(=O)[C@H](CC(C)C)NC(=O)[C@H](CCSC)NC(=O)[C@@H](NC(=O)[C@H](CCC(=O)O)NC(=O)[C@H](CC(N)=O)NC(=O)[C@@H](NC(=O)[C@H](CCCCN)NC(=O)[C@H](CO)NC(=O)[C@H](C)NC(=O)[C@H](C)NC(=O)[C@H](CCCCN)NC(=O)[C@H](CCC(=O)O)NC(=O)[C@H](CO)NC(=O)[C@H](CC(C)C)NC(=O)[C@H](CC(C)C)NC(C)=O)[C@@H](C)CC)[C@@H](C)O)C(=O)O (stereo in doubt; form 1)		0.8
CCCC[C@H](NC(=O)[C@H](CCCNC(=N)N)NC(=O)[C@H](CCCNC(=N)N)NC(=O)[C@H](CC(N)=O)NC(=O)[C@@H]1CCCN1C(=O)[C@H](Cc1ccccc1)NC(=O)[C@H](Cc1c[nH]c2ccccc12)NC(=O)[C@@H](NC(=O)[C@H](CCCCN)NC(=O)[C@@H](NC(=O)[C@H](CCC(N)=O)NC(=O)[C@H](CCCNC(=N)N)NC(=O)[C@H](CC(C)C)NC(=O)[C@H](C)NC(=O)[C@H](CCCCN)NC(=O)[C@H](Cc1ccccc1)NC(=O)[C@H](CO)NC(=O)[C@@H](NC(=O)[C@H](Cc1cnc[nH]1)NC(=O)[C@H](Cc1c[nH]c2ccccc12)NC(=O)[C@H](C)NC(=O)[C@H](Cc1ccc(O)cc1)NC(=O)[C@@H](NC(=O)[C@H](CC(C)C)NC(C)=O)[C@@H](C)O)[C@@H](C)O)[C@@H](C)CC)[C@@H](C)CC)C(=O)N[C@@H](CCCCN)C(=O)N[C@@H](Cc1c[nH]c2ccccc12)C(=O)N[C@@H](CCCCN)C(=O)N[C@@H](CCCCN)C(=O)O (Ac-LTYAWHTSFKALRQIKIWFPNRR[Nle]KWKK-OH)	> 15	
CCCCCCCCCCCCCCCC(=O)NCCCC[C@H](NC(=O)[C@H](Cc1ccc(O)cc1)NC(=O)[C@H](CO)NC(=O)[C@@H](NC(=O)[C@H](CCCCN)NC(=O)CNC(=O)[C@H](CO)NC(=O)[C@H](CC(C)C)NC(=O)[C@@H]1CCCN1C(=O)[C@H](CCC(N)=O)NC(=O)[C@H](Cc1ccc(O)cc1)NC(=O)[C@@H](NC(=O)[C@@H](NC(=O)CNC(=O)[C@H](CC(C)C)NC(=O)[C@H](C)NC(=O)[C@H](CCCCN)NC(=O)[C@H](Cc1ccccc1)NC(=O)[C@H](CO)NC(=O)[C@@H](NC(=O)[C@H](Cc1cnc[nH]1)NC(=O)[C@H](Cc1c[nH]c2ccccc12)NC(=O)[C@H](C)NC(=O)[C@H](Cc1ccc(O)cc1)NC(=O)[C@@H](NC(=O)[C@H](CC(C)C)NC(C)=O)[C@@H](C)O)[C@@H](C)O)[C@@H](C)O)[C@@H](C)O)[C@@H](C)O)C(=O)O (Ac-LTYAWHTSFKALGTTYQPLSGKTSYK(Palmitoyl)-OH)	1	
CCCCCCCCCCCCCCCC(=O)NCCCC[C@H](NC(=O)[C@H](Cc1ccc(O)cc1)NC(=O)[C@H](CO)NC(=O)[C@@H](NC(=O)[C@H](CCCCN)NC(=O)CNC(=O)[C@H](CO)NC(=O)[C@H](CC(C)C)NC(=O)[C@@H]1CCCN1C(=O)[C@H](CCC(N)=O)NC(=O)[C@H](Cc1ccc(O)cc1)NC(=O)[C@@H](NC(=O)[C@@H](NC(=O)CNC(=O)[C@H](CC(C)C)NC(=O)[C@H](C)NC(=O)[C@H](CCCCN)NC(=O)[C@H](Cc1ccccc1)NC(=O)[C@H](CO)NC(=O)[C@@H](NC(=O)[C@H](Cc1cnc[nH]1)NC(=O)[C@H](Cc1c[nH]c2ccccc12)NC(=O)[C@H](C)NC(=O)[C@H](Cc1ccc(O)cc1)NC(C)=O)[C@@H](C)O)[C@@H](C)O)[C@@H](C)O)[C@@H](C)O)C(=O)O (Ac-YAWHTSFKALGTTYQPLSGKTSYK(Palmitoyl)-OH)	1	

Continued, values first:

IC50 (Homo sapiens, SK-MEL-2, 48 h) [µM]	IC50 (sk-mel-2) [µM]	Compound
0.5		CCCCCCCCCCCCCCCC(=O)N[C@@H](CCCNC(=N)N)C(=O)NCC(=O)N[C@H](C(=O)N[C@@H](CCSC)C(=O)N[C@H](C(=O)N[C@@H](CC(C)C)C(=O)N[C@@H](Cc1ccccc1)C(=O)N[C@@H](CO)C(=O)N[C@H](C(=O)N[C@@H](CCCCN)C(=O)N[C@@H](CO)C(=O)N[C@@H](CC(N)=O)C(=O)N[C@@H](Cc1c[nH]cn1)C(=O)N1CCC[C@H]1C(=O)NCC(=O)N[C@@H](CC(C)C)C(=O)N[C@@H](CC(C)C)C(=O)N[C@@H](CO)C(=O)O)[C@@H](C)CC)[C@@H](C)O)C(C)C (Palmitoyl-RGVMTLFSIKSNHPGLLS-OH)
0.05		CCCCCCCCCCCCCCCC(=O)NCCCC[C@H](NC(=O)[C@H](Cc1ccc(O)cc1)NC(=O)[C@H](CO)NC(=O)[C@@H](NC(=O)[C@H](CCCCN)NC(=O)CNC(=O)[C@H](CO)NC(=O)[C@H](CC(C)C)NC(=O)[C@@H]1CCCN1C(=O)[C@H](CCC(N)=O)NC(=O)[C@H](Cc1ccc(O)cc1)NC(=O)[C@@H](NC(=O)[C@@H](NC(=O)CNC(=O)[C@H](CC(C)C)NC(=O)[C@H](C)NC(=O)[C@H](CCCCN)NC(=O)[C@H](Cc1ccccc1)NC(=O)[C@H](CO)NC(=O)[C@@H](NC(=O)[C@H](Cc1cnc[nH]1)NC(=O)[C@H](Cc1c[nH]c2ccccc12)NC(=O)[C@H](C)NC(=O)[C@H](Cc1ccc(O)cc1)NC(=O)[C@@H](NC(=O)[C@H](CC(C)C)NC(=O)CCCCCCCCCCCCCCC)[C@@H](C)O)[C@@H](C)O)[C@@H](C)O)[C@@H](C)O)[C@@H](C)O)C(=O)O (Palmitoyl-LTYAWHTSFKALGTTYQPLSGKTSYK(Palmitoyl)-OH)
0.9		CCCCCCCCCCCCCCCC(=O)NCCCC[C@H](NC(=O)[C@H](CCCNC(=N)N)NC(=O)[C@H](CC(C)C)NC(=O)[C@H](CCSC)NC(=O)[C@@H](NC(=O)[C@H](CCC(=O)O)NC(=O)[C@H](CC(N)=O)NC(=O)[C@@H](NC(=O)[C@H](CCCCN)NC(=O)[C@H](CO)NC(=O)[C@H](C)NC(=O)[C@H](C)NC(=O)[C@H](CCCCN)NC(=O)[C@H](CCC(=O)O)NC(=O)[C@H](CO)NC(=O)[C@H](CC(C)C)NC(=O)[C@H](CC(C)C)NC(=O)CNC(=O)[C@@H]1CCCN1C(=O)[C@H](Cc1c[nH]cn1)NC(=O)[C@H](CC(N)=O)NC(=O)[C@H](CO)NC(=O)[C@H](CCCCN)NC(=O)[C@@H](NC(=O)[C@H](CO)NC(=O)[C@H](Cc1ccccc1)NC(=O)[C@H](CC(C)C)NC(=O)[C@@H](NC(=O)[C@H](CCSC)NC(=O)[C@@H](NC(=O)CNC(=O)[C@H](CCCNC(=N)N)NC(C)=O)C(C)C)[C@@H](C)O)[C@@H](C)CC)[C@@H](C)CC)[C@@H](C)O)C(=O)O (Ac-RGVMTLFSIKSNHPGLLSEKAASKINETMLRK(Palmitoyl)-OH)
0.95		CCCCCCCCCCCCCCCC(=O)N[C@@H](CCCNC(=N)N)C(=O)NCC(=O)N[C@H](C(=O)N[C@@H](CCSC)C(=O)N[C@H](C(=O)N[C@@H](CC(C)C)C(=O)N[C@@H](Cc1ccccc1)C(=O)N[C@@H](CO)C(=O)N[C@H](C(=O)N[C@@H](CCCCN)C(=O)N[C@@H](CO)C(=O)N[C@@H](CC(N)=O)C(=O)N[C@@H](Cc1c[nH]cn1)C(=O)O)[C@@H](C)CC)[C@@H](C)O)C(C)C (Palmitoyl-RGVMTLFSIKSNH-OH)
0.2		CCCCCCCCCCCCCC(=O)N[C@@H](CC(C)C)C(=O)N[C@H](C(=O)N[C@@H](Cc1ccc(O)cc1)C(=O)N[C@@H](C)C(=O)N[C@@H](Cc1c[nH]c2ccccc12)C(=O)N[C@@H](Cc1cnc[nH]1)C(=O)N[C@H](C(=O)N[C@@H](CO)C(=O)N[C@@H](Cc1ccccc1)C(=O)N[C@@H](CCCCN)C(=O)N[C@@H](C)C(=O)N[C@@H](CC(C)C)C(=O)O)[C@@H](C)O)[C@@H](C)O (Myristoyl-LTYAWHTSFKAL-OH)
0.45		CCCCCCCCCCCCCCCC(=O)N[C@@H](CC(C)C)C(=O)N[C@H](C(=O)N[C@@H](Cc1ccc(O)cc1)C(=O)N[C@@H](C)C(=O)N[C@@H](Cc1c[nH]c2ccccc12)C(=O)N[C@@H](Cc1cnc[nH]1)C(=O)N[C@H](C(=O)N[C@@H](CO)C(=O)N[C@@H](Cc1ccccc1)C(=O)N[C@@H](CCCCN)C(=O)N[C@@H](C)C(=O)N[C@@H](CC(C)C)C(=O)NCC(=O)N[C@H](C(=O)N[C@H](C(=O)N[C@@H](Cc1ccc(O)cc1)C(=O)N[C@@H](CCC(N)=O)C(=O)N1CCC[C@H]1C(=O)N[C@@H](CC(C)C)C(=O)N[C@@H](CO)C(=O)NCC(=O)N[C@@H](CCCCN)C(=O)N[C@H](C(=O)N[C@@H](CO)C(=O)N[C@@H](Cc1ccc(O)cc1)C(=O)O)[C@@H](C)O)[C@@H](C)O)[C@@H](C)O)[C@@H](C)O)[C@@H](C)O (Palmitoyl-LTYAWHTSFKALGTTYQPLSGKTSY-OH)
0.5		CCCCCCCCCCCCCCCC(=O)N[C@@H](CCCNC(=N)N)C(=O)NCC(=O)N[C@H](C(=O)N[C@@H](CCSC)C(=O)N[C@H](C(=O)N[C@@H](CC(C)C)C(=O)N[C@@H](Cc1ccccc1)C(=O)N[C@@H](CO)C(=O)N[C@H](C(=O)N[C@@H](CCCCN)C(=O)N[C@@H](CO)C(=O)N[C@@H](CC(N)=O)C(=O)N[C@@H](Cc1c[nH]cn1)C(=O)N1CCC[C@H]1C(=O)NCC(=O)N[C@@H](CC(C)C)C(=O)N[C@@H](CC(C)C)C(=O)N[C@@H](CO)C(=O)N[C@@H](CCC(=O)O)C(=O)N[C@@H](CCCCN)C(=O)N[C@@H](C)C(=O)O)[C@@H](C)CC)[C@@H](C)O)C(C)C (Palmitoyl-RGVMTLFSIKSNHPGLLSEKA-OH)
